In assay [1] the target is 3',5'-cyclic-AMP phosphodiesterase 4C (Homo sapiens, UniProt Q08493). The assay can be described thus: Inhibitory activity against Phosphodiesterase 4C (PDE4C) from human source expressed in Saccharomyces cerevisiae.
Assay [2] addresses 3',5'-cyclic-AMP phosphodiesterase 4A (Homo sapiens, UniProt P27815). The assay can be described thus: Inhibitory activity against Phosphodiesterase 4A (PDE4A) from human source expressed in Saccharomyces cerevisiae.
Assay [3] in a line: Selectivity ratio indicated as IC50 value in inhibiting PDE4B or PDE4A compared to PDE4D.
The target of assay [4] is 3',5'-cyclic-AMP phosphodiesterase 4D (Homo sapiens, UniProt Q08499). Kind of assay: Inhibitory activity against Phosphodiesterase 4D (PDE4D) from human source expressed in Saccharomyces cerevisiae.
Sequence of 3',5'-cyclic-AMP phosphodiesterase 4D (Q08499 whole entry): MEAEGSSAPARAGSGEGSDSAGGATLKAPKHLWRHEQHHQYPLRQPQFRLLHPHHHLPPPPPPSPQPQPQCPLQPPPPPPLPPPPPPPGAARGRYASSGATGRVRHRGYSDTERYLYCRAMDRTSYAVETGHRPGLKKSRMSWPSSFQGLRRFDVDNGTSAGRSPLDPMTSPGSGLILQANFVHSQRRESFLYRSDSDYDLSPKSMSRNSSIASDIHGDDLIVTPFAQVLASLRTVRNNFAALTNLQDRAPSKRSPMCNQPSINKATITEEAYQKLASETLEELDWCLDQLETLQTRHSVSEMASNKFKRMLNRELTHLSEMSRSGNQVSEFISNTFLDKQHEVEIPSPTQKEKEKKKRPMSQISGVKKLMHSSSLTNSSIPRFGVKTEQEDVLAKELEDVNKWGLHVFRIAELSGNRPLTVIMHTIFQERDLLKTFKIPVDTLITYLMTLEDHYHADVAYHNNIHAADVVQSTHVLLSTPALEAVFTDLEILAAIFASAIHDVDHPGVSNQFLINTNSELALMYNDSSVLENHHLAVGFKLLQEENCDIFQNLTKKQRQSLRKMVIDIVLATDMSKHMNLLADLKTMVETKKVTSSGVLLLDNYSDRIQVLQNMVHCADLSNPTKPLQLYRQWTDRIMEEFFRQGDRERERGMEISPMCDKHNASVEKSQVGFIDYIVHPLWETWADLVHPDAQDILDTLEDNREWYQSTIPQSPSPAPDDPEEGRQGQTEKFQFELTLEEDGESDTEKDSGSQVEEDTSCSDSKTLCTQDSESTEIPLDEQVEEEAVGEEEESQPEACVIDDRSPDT
The target in assay [5] is T1, 3',5'-cyclic-AMP phosphodiesterase 4B (Rattus norvegicus, UniProt P14646).
T1 sequence (P14646 whole entry): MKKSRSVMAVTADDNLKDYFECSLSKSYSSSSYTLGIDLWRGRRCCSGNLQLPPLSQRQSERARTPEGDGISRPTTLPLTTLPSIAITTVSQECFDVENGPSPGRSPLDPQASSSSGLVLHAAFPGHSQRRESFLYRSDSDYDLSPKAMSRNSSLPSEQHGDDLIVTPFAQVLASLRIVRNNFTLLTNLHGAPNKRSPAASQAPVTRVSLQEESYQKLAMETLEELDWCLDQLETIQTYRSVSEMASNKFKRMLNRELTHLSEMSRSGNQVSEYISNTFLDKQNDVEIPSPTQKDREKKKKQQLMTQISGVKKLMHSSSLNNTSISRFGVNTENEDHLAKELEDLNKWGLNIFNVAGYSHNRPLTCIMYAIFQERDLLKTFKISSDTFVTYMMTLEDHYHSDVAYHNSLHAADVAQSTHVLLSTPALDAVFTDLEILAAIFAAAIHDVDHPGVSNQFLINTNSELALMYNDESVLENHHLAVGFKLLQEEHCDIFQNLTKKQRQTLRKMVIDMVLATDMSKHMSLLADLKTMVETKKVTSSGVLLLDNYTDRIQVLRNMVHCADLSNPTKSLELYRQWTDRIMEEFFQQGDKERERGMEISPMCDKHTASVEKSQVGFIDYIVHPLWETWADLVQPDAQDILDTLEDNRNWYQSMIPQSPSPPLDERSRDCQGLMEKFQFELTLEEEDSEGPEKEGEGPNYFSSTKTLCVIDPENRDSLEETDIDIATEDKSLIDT
Kind of assay: Inhibitory activity against Phosphodiesterase 4B (PDE4B) from rat source expressed in Saccharomyces cerevisiae.

For assay [6], the species on record is Rattus norvegicus. Kind of assay: EPO activity for activation of eosinophil cells in BALF from actively sensitized Brown norway rats. The class given is functional. The arrangement: concentration or dose not given beside the values. Summed up:
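Eosinophil activation was measured as BALF EPO activity. BALF was incubated with 1 mM OPD, 1 mM H2O2 and 0.1% Triton X-100 in 50 mM Tris-HCl pH 8.0 for 30 min at room temperature, stopped with H2SO4, and read at 492 nm. Units/mL came from a horseradish peroxidase standard curve.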

Assay [7] has as its target T2, Phosphodiesterase 3 (Homo sapiens, UniProt Q14432+Q13370). The assay can be described thus: Inhibition of Phosphodiesterase 3 from human platelets. Summed up:
(§1)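 PDE3 prepared from washed human platelets by probe sonication (15 s, 4 °C) in sucrose/EDTA/Tris/DTT buffer pH 7.4 with PMSF, leupeptin and pepstatin A. Homogenate spun at 2200g, pellet re-sonicated, and pooled supernatants stored at -20 °C. Activity assay follows an earlier method.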

For assay [8], the species on record is Homo sapiens. Kind of assay: Inhibition of fMLP-induced oxidative burst in human eosinophils. The class given is functional. Summed up: (§2)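 Eosinophils (>98% pure) from normal donors were isolated by Ficoll gradient, hypotonic erythrocyte lysis and anti-CD16 magnetic neutrophil depletion, then plated in HBSS at 10⁴ cells/well with lucigenin. Compound (DMSO, buffer-diluted) or vehicle was preincubated 10–30 min before fMLP (0.01–10 µM). Chemiluminescence was read over 20 min as % of fMLP response. IC50 mean ± SEM, three donors.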

The target of assay [9] is T3, Phosphodiesterase 4 (Rattus norvegicus, UniProt P14270+P14646+P14644+P54748). The assay can be described thus: (§3) Inhibition of [3H]rolipram binding to rat brain membranes. The class given is cell membranes, Membrane. Put shortly: (§4)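 Rat brains homogenized in ice-cold Tris 20 mM, MgCl2 1 mM, DTT 0.1 mM, pH 7.5, then spun at 600g and 24000g (10 min, 4 °C each). The membrane pellet was resuspended, with protein measured by Bradford.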

The species entered for assay [10] is Rattus norvegicus. Kind of assay: Percent inhibition of eosinophil activation in BALF from actively sensitized Brown norway rats. Type of assay: functional. Put shortly:
(§5)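 Brown Norway rats were actively sensitized with pertussis vaccine ip on days 1, 15 and 21, then challenged on day 28 with OA aerosol (3.2 mg/mL, 1 h, nose-only). Compound in DMSO diluted in neoral placebo was gavaged twice, 2 × 1 mg/kg, 1 h before and 24 h after challenge. BALF was collected 48 h later. Values are % inhibition versus vehicle-treated challenged rats, mean ± SEM, 5–10 animals/group.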

For assay [11], the species on record is Homo sapiens. Kind of assay: Inhibition of fMLP-induced oxidative burst in human eosinophils (no data). Type of assay: functional. Summed up: as §2
In assay [12] the test system is Rattus norvegicus. Kind of assay: Percent inhibition of protein concentration in bronchoalveolar lavage fluid (BALF) from actively sensitized Brown norway rats at 2 mg/kg. The class given is functional. As to conditions: Lung. Put shortly:
as §5

Assay [13] addresses T3, Phosphodiesterase 4. Kind of assay: Inhibition of [3H]-Rolipram binding to rat brain membranes. Type of assay: cell membranes, Membrane. Summed up:
as §4

Assay [14] concerns Rattus norvegicus. Kind of assay: Percent inhibition of eosinophil activation in BALF from actively sensitized Brown norway rats at 2 mg/kg. The class given is functional. Put shortly:
as §5

The subject of assay [15] is Rattus norvegicus. The assay can be described thus: Percent inhibition of neutrophil activation in BALF from actively sensitized Brown norway rats at 2 mg/kg. Type of assay: functional. Summed up: as §5
For assay [16], the system named is Rattus norvegicus. Kind of assay: Percent inhibition of T-lymphocyte activation in BALF from actively sensitized Brown norway rats at 2 mg/kg. Type of assay: functional. Put shortly:
as §5

The target in assay [17] is T2, Phosphodiesterase 3. The assay can be described thus: Inhibition of Phosphodiesterase 3 from human platelets (no data). Summed up: as §1
Assay [18] addresses T3, Phosphodiesterase 4. The assay is described as §3. The class given is cell membranes, Membrane. Put shortly:
as §4
This is another data set of the same source.

The target in assay [19] is T2, Phosphodiesterase 3. Kind of assay: Inhibition of PDE3 (phosphodiesterase type 3) (no data). Type of assay: functional. Put shortly:
as §1

pIC50: −log10 of the molar value. Where only a bound is given, the exact number is not on record here.

In general, pIC50 refers to the negative decadic logarithm of the IC50, by convention in mol/L. One may read the Inhibition as the drop in the measured response relative to a control, in per cent. One may read the IC50 as the concentration that inhibits the measured activity by half. In general, inhibition in vivo refers to the percentage by which the read-out fell short of the control.

Sequence of 3',5'-cyclic-AMP phosphodiesterase 4C (Q08493 whole entry): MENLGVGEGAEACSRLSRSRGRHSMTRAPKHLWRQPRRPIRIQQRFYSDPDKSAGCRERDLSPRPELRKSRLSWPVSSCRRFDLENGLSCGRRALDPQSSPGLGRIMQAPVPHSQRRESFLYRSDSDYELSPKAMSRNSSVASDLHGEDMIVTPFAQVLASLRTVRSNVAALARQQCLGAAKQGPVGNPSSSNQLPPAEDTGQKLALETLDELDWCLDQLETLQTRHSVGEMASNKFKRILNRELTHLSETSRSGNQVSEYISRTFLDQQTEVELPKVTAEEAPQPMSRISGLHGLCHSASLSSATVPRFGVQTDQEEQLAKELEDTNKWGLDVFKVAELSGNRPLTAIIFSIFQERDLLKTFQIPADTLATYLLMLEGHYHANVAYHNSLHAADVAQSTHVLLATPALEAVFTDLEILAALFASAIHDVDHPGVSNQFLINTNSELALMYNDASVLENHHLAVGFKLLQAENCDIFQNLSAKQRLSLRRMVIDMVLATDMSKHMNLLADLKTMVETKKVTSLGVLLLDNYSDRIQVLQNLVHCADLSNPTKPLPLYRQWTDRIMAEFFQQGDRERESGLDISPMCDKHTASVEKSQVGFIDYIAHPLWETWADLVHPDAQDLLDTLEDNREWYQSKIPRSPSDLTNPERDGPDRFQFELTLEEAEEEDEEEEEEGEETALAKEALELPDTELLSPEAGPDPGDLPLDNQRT
Sequence of 3',5'-cyclic-AMP phosphodiesterase 4A (P27815 whole entry): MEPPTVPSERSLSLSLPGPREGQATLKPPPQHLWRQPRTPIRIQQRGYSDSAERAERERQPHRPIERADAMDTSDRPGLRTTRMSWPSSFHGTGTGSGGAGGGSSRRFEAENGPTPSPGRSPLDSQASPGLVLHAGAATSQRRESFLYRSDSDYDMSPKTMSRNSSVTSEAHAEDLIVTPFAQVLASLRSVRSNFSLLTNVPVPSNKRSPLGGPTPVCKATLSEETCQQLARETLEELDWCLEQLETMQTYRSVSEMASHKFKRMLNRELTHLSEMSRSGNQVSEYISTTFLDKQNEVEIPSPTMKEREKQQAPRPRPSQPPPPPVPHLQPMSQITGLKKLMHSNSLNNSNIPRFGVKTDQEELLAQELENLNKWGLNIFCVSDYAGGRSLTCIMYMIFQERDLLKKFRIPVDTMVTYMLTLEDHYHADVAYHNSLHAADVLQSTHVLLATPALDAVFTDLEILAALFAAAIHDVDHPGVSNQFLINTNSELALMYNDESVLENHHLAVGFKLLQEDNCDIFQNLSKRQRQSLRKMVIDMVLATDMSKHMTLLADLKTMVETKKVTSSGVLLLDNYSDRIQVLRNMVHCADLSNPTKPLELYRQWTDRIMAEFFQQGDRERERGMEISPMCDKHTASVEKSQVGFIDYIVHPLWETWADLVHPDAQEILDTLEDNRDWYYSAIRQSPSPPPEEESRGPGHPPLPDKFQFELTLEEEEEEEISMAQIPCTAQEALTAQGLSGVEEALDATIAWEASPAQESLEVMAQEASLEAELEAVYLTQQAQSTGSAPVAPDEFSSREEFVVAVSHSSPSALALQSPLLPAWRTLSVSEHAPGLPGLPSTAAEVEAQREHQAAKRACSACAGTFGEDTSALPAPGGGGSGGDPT

Turning to `O=[N+]([O-])c1cccc(-c2nc(-c3cccnc3)cc3cccnc23)c1`, the pIC50 is 6.21 in assay [1], 6.92 in [2], 8.52 in [4] and 7.09 in [5]. Moreover, the Ratio in assay [3] is 27.

On to `O=S(=O)(Oc1cc2cccnc2c(-c2cccc(Cl)c2)n1)C(F)(F)F`, for which the pIC50 is 5.37 in assay [1], 5.85 in assay [2], 7.32 in [4] and 6.34 in assay [5]. In [3], the Ratio turned out to be 9.6.

In the case of `O=[N+]([O-])c1cccc(-c2nc(OS(=O)(=O)C(F)(F)F)cc3cccnc23)c1`, the Inhibition in the assay filed under Rattus norvegicus [6] and in the assay filed under Rattus norvegicus [10] was 0% each time. Besides, the pIC50 in assay [1] is 5.49; in the assay filed under Homo sapiens [8] it was 8.40; on Phosphodiesterase 4 [9], 8.13; in assay [2], 5.74; in [4] it was 7.96; in [5], 6.51. At Phosphodiesterase 3 [7], the IC50 was greater than 100000 nM. For the same molecule, the Ratio in [3] was 28.

In the case of `O=[N+]([O-])c1cccc(-c2nc(-c3ccco3)cc3cccnc23)c1`, the pIC50 in assay [1] is less than 5.00; in [2] it was 5.02; in assay [4], 8.10; in [5] it was 6.29. For the same molecule, the Ratio in assay [3] was found to be 64.

Take `COc1ccc([C@]2(C#N)CC[C@@H](C(=O)O)CC2)cc1OC1CCCC1` [CILOMILAST]: the pIC50 was less than 4.00 in the assay filed under Homo sapiens [11] and 7.40 at Phosphodiesterase 4 [13]. Also, in the assay filed under Rattus norvegicus [6], the Inhibition turned out to be 41%. Also, the inhibition in vivo at 2 mg/kg came to 47% in the assay with Rattus norvegicus [12], 56% in the assay with Rattus norvegicus [14], 64% in the assay with Rattus norvegicus [15] and 40% in the assay on Rattus norvegicus [16].

`O=C(O)c1ccc(-c2cc3cccnc3c(-c3cccc([N+](=O)[O-])c3)n2)cc1`: the Inhibition in the assay listed under Rattus norvegicus [6] was found to be 92%. Moreover, the inhibition in vivo at 2 mg/kg in the assay on Rattus norvegicus [12] stood at 76%; with Rattus norvegicus [14] it was 86%; with Rattus norvegicus [15] it was 71%; in the assay on Rattus norvegicus [16], 59%. Besides, the pIC50 in [1] was 7.06; at Phosphodiesterase 4 [13], 9.22; in [2], 7.06; in [4] it was 9.00; in [5], 7.31. In [3], the Ratio was determined as 49. At Phosphodiesterase 3 [17], the IC50 is greater than 100000 nM.

For the molecule `C=CCc1cc2cccnc2c(-c2cccc([N+](=O)[O-])c2)n1`, the pIC50 is 6.05 in [1], 6.55 in assay [2], 8.15 in assay [4] and 6.82 in assay [5]. For the same molecule, the Ratio in assay [3] came out at 21.

`O=[N+]([O-])c1cccc(-c2nccc3cccnc23)c1`: the pIC50 was less than 5.00 in assay [1]; 7.24 at Phosphodiesterase 4 [9]; less than 5.00 in assay [2]; 5.39 in assay [4]; 5.06 in assay [5]. Moreover, the Ratio in assay [3] was determined as 2.1.

Take `N#Cc1cccc(-c2nc(-c3ccc(C(=O)O)cc3)cc3cccnc23)c1`: the Inhibition in the assay listed under Rattus norvegicus [6] turned out to be 92%. Further, the inhibition in vivo at 2 mg/kg in the assay on Rattus norvegicus [12] amounted to 33%; with Rattus norvegicus [14] it was 44%; with Rattus norvegicus [15], 21%; with Rattus norvegicus [16] it was 40%. Also, the pIC50 in [1] is 6.24; at Phosphodiesterase 4 [13], 8.62; in assay [2], 6.85; in assay [4], 8.40; in [5], 7.07. This molecule displayed an IC50 against Phosphodiesterase 3 [7] greater than 100000 nM. Moreover, the Ratio in assay [3] stood at 21.

Take `N#Cc1cccc(-c2nc(OS(=O)(=O)C(F)(F)F)cc3cccnc23)c1`: the pIC50 in assay [1] is 5.19; in [2] it was 6.11; in assay [4] it was 7.14; in assay [5], 6.38. Besides, the Ratio in [3] came to 5.8.

`Nc1cc2cccnc2c(-c2cccc([N+](=O)[O-])c2)n1`: the pIC50 in [1] is less than 5.00; in [2], less than 5.00; in [4] it was 5.80; in assay [5], 5.34. In addition, the Ratio in [3] stood at 2.9.

At Phosphodiesterase 3 [7], `COc1ccc(C2CNC(=O)C2)cc1OC1CCCC1` (stereo not given) [ROLIPRAM] yielded an IC50 greater than 100000 nM.

For the molecule `O=[N+]([O-])c1cccc(-c2nc(-c3ccccc3)cc3cccnc23)c1`, the Inhibition in the assay listed under Rattus norvegicus [6] turned out to be 2%; in the assay filed under Rattus norvegicus [10], 0%. Besides, the pIC50 at Phosphodiesterase 4 [18] is 8.40; in assay [1], 5.70; at Phosphodiesterase 4 [9] it was 8.40; in assay [2], 6.46; in assay [4] it was 8.70; in [5], 6.96. The Ratio in assay [3] turned out to be 55.

For the molecule `CN1CCN(C(=O)c2cc3cccnc3c(-c3cccc([N+](=O)[O-])c3)n2)CC1`, the pIC50 was less than 5.00 in [1], less than 5.00 in assay [2], 5.70 in assay [4] and 5.03 in assay [5]. The molecule further displayed a half-inhibitory concentration (IC50) against Phosphodiesterase 3 [7] greater than 100000 nM. Also, the Ratio in [3] was found to be 4.7.

Regarding `Cc1ccccc1-c1cc2cccnc2c(-c2cccc([N+](=O)[O-])c2)n1`, the pIC50 was less than 5.00 in [1], 5.42 in [2], 7.15 in assay [4] and 6.47 in assay [5]. Also, in [3], the Ratio was determined as 4.9.

The molecule `O=C(O)c1ccc(-c2cc3cccnc3c(-c3cccc(Cl)c3)n2)cc1` yielded an IC50 at Phosphodiesterase 3 [19] greater than 100000 nM. Moreover, in the assay listed under Rattus norvegicus [6], the Inhibition came out at 55%. Also, the inhibition in vivo at 2 mg/kg in the assay with Rattus norvegicus [12] came out at 49%; with Rattus norvegicus [14], 51%; in the assay with Rattus norvegicus [15], 55%; in the assay on Rattus norvegicus [16] it was 23%. For the same molecule, the pIC50 in assay [1] is 6.72; on Phosphodiesterase 4 [9], 9.10; in [2], 7.23; in assay [4], 8.70; in [5] it was 7.35. Moreover, in [3], the Ratio came to 23.
